Source: PubChem
STAT1 inh: STAT1 signaling inhibitors, primary screen, cell-based, HTS, luciferase reporter. NIH 3T3 STAT1-luciferase reporter, IFN-gamma, luminescence. inhibition, % at 5.5 µM. 200,000 tested, 0.35% active. AID 920, 2007;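 active = inhibition above a set limit, the mean inhibition across all tested compounds plus 3 SD, cut at about 34% in these data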;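 also: 0% = IFN-gamma with DMSO and 100% = IFN-gamma with 300 µM nifuroxazide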
FLuc stim CS: FLuc activators, initial screening, artefact control for FLuc-dependent activation tests, biochemical, ATPlite luminescence; activation factor at 10 µM; ATPlite luciferase biochemical, 10 min; 0 = ATP-free wells, 1 = DMSO control; Luciferin 4-monooxygenase (Photinus pyralis), P08659; 200,000 tested, under 10 active;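 active = luciferase activation factor, scaled between plate controls, of at least 2 with compound at 10 µM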
Target sequence (P08659 whole entry, looked up): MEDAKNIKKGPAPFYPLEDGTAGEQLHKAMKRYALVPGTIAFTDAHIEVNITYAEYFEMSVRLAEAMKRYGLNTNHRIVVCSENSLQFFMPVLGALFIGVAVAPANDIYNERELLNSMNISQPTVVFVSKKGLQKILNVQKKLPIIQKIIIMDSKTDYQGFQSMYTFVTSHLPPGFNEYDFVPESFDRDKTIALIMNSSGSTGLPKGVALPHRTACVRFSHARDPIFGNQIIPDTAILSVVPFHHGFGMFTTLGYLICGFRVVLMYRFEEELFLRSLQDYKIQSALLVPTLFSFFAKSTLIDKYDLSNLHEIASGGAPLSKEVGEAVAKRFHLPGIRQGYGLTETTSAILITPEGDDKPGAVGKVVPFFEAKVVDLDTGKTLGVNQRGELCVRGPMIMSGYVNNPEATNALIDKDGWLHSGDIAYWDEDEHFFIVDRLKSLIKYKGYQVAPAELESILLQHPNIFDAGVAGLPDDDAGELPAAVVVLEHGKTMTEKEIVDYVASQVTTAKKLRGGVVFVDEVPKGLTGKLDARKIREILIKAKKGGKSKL
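System: luciferase plus luciferin reagent, cell-free; medium: PBS as buffer for the ATP substrate; dosing: test compounds dosed from 2 mM stocks in 100% DMSO; timing: 10 min post-reagent at room temperature; measured by: luminescence measurement of luciferase light output; evaluation: luciferase activation, seen as luminescence increase over controls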
STAT3 act: IL-6 driven STAT3 reporter potentiators, primary screen, U3A cells, luciferase, luminescence, MLSCN library. IL-6 STAT3-luciferase reporter; 100% = signal with IL-6 EC80 alone. activation (% of control), % at 5.6 µM. 190,000 tested, 0.91% active;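 active = activation above the screen-wide mean of compound activation plus 3 SD, cut at about 130% in these data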;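 also: 0% = background luminescence of wells with medium and substrate only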
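System – human U3A cells carrying STAT3-luciferase construct · Probe or stimulus – Interleukin-6, 33 ng/mL · Schedule – compound 1 h, then IL-6 6 h at 37 °C · Signal – luminescence from STAT3-driven luciferase reporter · Evaluation – percent of IL-6-only median luminescence · Benchmarks – IL-6-only high control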
FLuc inh counter: firefly luciferase enzyme inhibitors, primary screen, artefact control for luciferase-based inhibitor screens, biochemical, luminescence, ATPLite; Luciferin 4-monooxygenase (Photinus pyralis), P08659; inhibition, % at 10 µM; 200,000 tested, 1.5% active; 10 min;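 active = inhibition above about 50% when tested at 10 µM, limit read from the data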
STAT3 inh-1: IL-6 driven STAT3 reporter inhibitors, primary screen, U3A cells, luciferase, luminescence, MLSCN library; inhibition, % at 5.5 µM; 190,000 tested, 0.89% active; IL-6 STAT3-luciferase reporter; host cell line lacks STAT1;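 active = inhibition above the mean inhibition across all screened compounds plus 3 SD, cut at about 44% in these data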;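 also: 0% = DMSO only wells and 100% = 100 µM nifuroxazide control wells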
STAT1 activator: STAT1 signaling activators, primary screen, cell-based, HTS, luciferase reporter. NIH 3T3 STAT1-luciferase reporter, IFN-gamma, luminescence; 100% = IFN-gamma alone, no compound. AID 932, 2007. 200,000 tested, 2.6% active. activation (% of control), % at 5.5 µM;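 active = activation above the screen-wide mean activation plus 3 SD, cut at about 130% in these data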;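 also: raw ratio to IFN-gamma control signal so 100% means no change and 0% no light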
STAT3 inh-2: STAT3 reporter inhibitors, retest of hits, confirmation, U3A cells, luciferase, luminescence; 1,200 tested, 45% active; IL-6 STAT3 luciferase reporter; cell line lacks STAT1; shares compounds with STAT3 inh-1; AID 1265, 2008; inhibition, % at 5.7 µM;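 active = inhibition above the hit cutoff computed for the primary STAT3 screen, cut at about 44% in these data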;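 also: 0% = IL-6 plus DMSO and 100% = IL-6 plus nifuroxazide control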
NFkB inh 2: NF-kB reporter inhibitors in human cells, confirmation, counter-screen for STAT3 inhibitor project, cell-based, HEK293T, luciferase, TNF-alpha stimulus; inhibition, % at 5.7 µM; AID 1308, 2008; TNF-alpha induced; 1,200 tested, 36% active; shares compounds with STAT3 inh-1;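 active = inhibition above the mean of solvent-only control wells plus 3 SD, cutoff set per campaign, cut at about 13% in these data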;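 also: 0% = TNF-alpha with DMSO and 100% = TNF-alpha with MG high control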
STAT1 inh 2: STAT1 reporter inhibitors, IFN-gamma induced, confirmation, counter-screen for STAT3 inhibitor project, cell-based, NIH 3T3, luciferase luminescence; 1,200 tested, 27% active; NIH 3T3 STAT1-luciferase reporter; inhibition, % at 5.7 µM; shares compounds with STAT3 inh-1;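 active = inhibition above the mean plus 3 SD of solvent-only control wells, limit set per screening run, cut at about 16% in these data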;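 also: 0% = DMSO with IFN-gamma and 100% = nifuroxazide control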
Numbers without * were called inactive; . = not tested or not shown. This is a sample that favours compounds with a hit; in the whole collection about 4.9% have one here.

SMILES | STAT1 inh | FLuc stim CS | STAT3 act | FLuc inh counter | STAT3 inh-1 | STAT1 activator | STAT3 inh-2 | NFkB inh 2 | STAT1 inh 2
O=C(COC(=O)c1ccc([N+](=O)[O-])o1)Nc1cccc2ccccc12 | 6 | 1 | 105 | -3 | -2 | 94 | . | . | .
COc1ccc(N=c2scc(-c3ccc(OC)cc3)n2CCO)cc1 | -3 | 1 | 60 | -2 | 52* | 103 | 29 | -2 | -10
C/C(=N/NC(=O)c1ccccn1)c1ccco1 | -9 | 0.3 | 66 | 70* | 44* | 108 | 11 | -16 | -43
Cc1ccccc1/C(N)=N/O | -1 | 0.9 | 101 | 7 | 4 | 101 | . | . | .
CCCCNS(=O)(=O)c1ccc(S(=O)(=O)NCc2ccncc2)cc1 | 25 | 1.1 | 57 | -6 | 54* | 81 | 35 | -3 | 19*
COc1cc(/C=N/Nc2snc(SC)c2C#N)cc(OC)c1OC | 8 | 1 | 51 | -1 | 59* | 92 | 41 | 4 | -7
NC(=O)c1c(NC(=S)Nc2ccc(F)cc2)sc2c1CCCC2 | -17 | 1 | 87 | -5 | 18 | 114 | . | . | .
O=C(NCCCN1CCOCC1)c1ccc(Br)cc1 | -6 | 1 | 56 | -5 | 53* | 105 | 5 | -8 | -13
Cc1ccc2nc(NC(=O)CSCC(=O)OCC(=O)c3ccc(Br)cc3)sc2c1 | 36* | 1 | 33 | 2 | 87* | 67 | 67* | 23* | 33*
CC(C)(C)NC(=O)CSc1nc(N)c(-c2ccccc2)c(=O)[nH]1 | -7 | 1.1 | 100 | -6 | 2 | 105 | . | . | .
Cc1cccc(NC(=O)c2ccc3c(Cl)c4c(nc3c2)CCCC4)n1 | -52 | 0.2 | 51 | 81* | 64* | 145* | 25 | -7 | -112
CCOC(=O)CN1C(=O)CN(c2ccc(C)c(C)c2)C1=O | -11 | 1.2 | 102 | -20 | -4 | 110 | . | . | .
C/C(=N\NC(=O)c1c(Br)cnn1C)c1ccc(NC(=O)c2ccc(F)cc2)cc1 | -2 | 1.1 | 92 | -6 | 13 | 102 | . | . | .
Cc1ccc(S(=O)(=O)NCc2ccncc2)c(C)c1C | 29 | 1 | 32 | -4 | 81* | 73 | 82* | 26* | 14
COC(=O)C(CO)NC(=O)C(C)NC(=O)CNC(=O)OCc1ccccc1 (stereo not given) | -9 | 1 | 104 | -2 | -2 | 108 | . | . | .
CC(C)NC(=O)C1(c2ccccc2)CC1(Cl)Cl (stereo not given) | -4 | 1.1 | 105 | -7 | -2 | 104 | . | . | .
Cc1ccn2cc(C(=O)Nc3ccc4c(c3)OCCO4)nc2c1 | -54 | 0.3 | 65 | 73* | 44* | 150* | 5 | -21 | -83
Cc1nc(C)c(CCNC(=O)c2ccccc2Br)s1 | 6 | 1 | 105 | -1 | -8 | 94 | . | . | .
Cc1ccc(S(=O)(=O)N(C)CCCC(=O)Nc2ccncc2)cc1 | 20 | 1 | 63 | -5 | 50* | 82 | 38 | 3 | 13
O=C(Cc1ccc(Br)cc1)OCC(=O)N1CCc2ccccc2C1 | -8 | 1 | 100 | -1 | 0 | 107 | . | . | .
